ChEMBL document CHEMBL2086314, “Synthesis and anticonvulsant activity of new N-Mannich bases derived from 3-(2-fluorophenyl)- and 3-(2-bromophenyl)-pyrrolidine-2,5-diones. Part II” (Bioorg Med Chem, 2012)
Calls of active or inactive are those of the source. No cut-off for these calls is given here.

What was measured:
Mus musculus [1] = assay: Neurotoxicity in ip dosed CF-1 albino mouse assessed as motor impairment measured after 0.5 hrs by rotarod test; assay type: toxicity, organism-based; details: in vivo
Summary of the method: (§1)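 Rotarod neurotoxicity in male CF-1 mice given ip doses of 30, 100 or 300 mg/kg (0.5% methylcellulose suspension), examined 0.5 and 4 h after dosing. Impairment means failing to hold balance on the rod for 1 min. Value is the minimum dose causing toxicity in half or more of the animals; response comments are recorded.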

Mus musculus [2] = assay: Anticonvulsant activity in ip dosed CF-1 albino mouse assessed as protection from maximal electric shock-induced seizures measured after 4 hrs; assay type: functional; details: read-out: MED
Summary of the method: (§2)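 Male CF-1 mice dosed ip at 30, 100 or 300 mg/kg, suspension in 0.5% methylcellulose/water. MES: corneal electrodes primed with electrolyte containing anaesthetic, 50 mA, 60 Hz, 0.2 s. Examined 0.5 and 4 h after dosing. Value is the minimum dose protecting half or more of the animals.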

Mus musculus [3] = assay: Neurotoxicity in CF-1 albino mouse assessed as motor impairment at 300 mg/kg, ip measured after 4 hrs by rotarod test; assay type: toxicity, organism-based; set-up: dose 300 mg/kg, route intraperitoneal; details: in vivo; summary of the method: as §1
Mus musculus [4] = assay: Anticonvulsant activity in CF-1 albino mouse assessed as protection from maximal electric shock-induced seizures at 300 mg/kg, ip measured after 0.5 hrs; assay type: functional, organism-based; set-up: dose 300 mg/kg; summary of the method: as §2
Mus musculus [5] = assay: Anticonvulsant activity in ip dosed CF-1 albino mouse assessed as protection against subcutaneous pentylenetetrazol-induced seizures measured after 0.5 hrs; assay type: functional; details: read-out: MED
Summary of the method: (§3)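 scPTZ test in male CF-1 mice. Compound suspended in 0.5% methylcellulose/water, ip at 30, 100 or 300 mg/kg. Pentylenetetrazole 85 mg/kg (CD97, clonic seizures lasting at least 5 s) given subcutaneously at the test time, read at 0.5 and 4 h. Value is the minimum dose protecting half or more of the animals.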

Rattus norvegicus [6] = assay: Anticonvulsant activity in Sprague-Dawley rat assessed as protection from maximum electric shock-induced seizures at 30 mg/kg, po measured after 0.25 hrs; assay type: functional
Summary of the method: (§4)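 Male Sprague–Dawley rats, four per group, given 30 mg/kg orally as a suspension in 0.5% methylcellulose/water. MES stimulus 150 mA, 60 Hz, 0.2 s via corneal electrodes. Tested at 0.25, 0.5, 1, 2 and 4 h; value is rats protected out of four.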

Rattus norvegicus [7] = assay: Anticonvulsant activity in Sprague-Dawley rat assessed as protection from maximum electric shock-induced seizures at 30 mg/kg, po measured after 0.5 hrs; assay type: functional; summary of the method: as §4
Rattus norvegicus [8] = assay: Neurotoxicity in Sprague-Dawley rat assessed as motor impairment at 30 mg/kg, po by rotarod test; assay type: toxicity, organism-based; set-up: dose 30 mg/kg, route oral; details: in vivo
Summary of the method: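 Male Sprague–Dawley rats, four animals, oral 30 mg/kg in 0.5% methylcellulose/water. Motor impairment on the rotarod (failure to keep balance for 1 min) assessed alongside MES at five times from 0.25 to 4 h.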

Rattus norvegicus [9] = assay: Anticonvulsant activity in Sprague-Dawley rat assessed as protection from maximum electric shock-induced seizures at 30 mg/kg, po measured after 1 hr; assay type: functional; summary of the method: as §4
Mus musculus [10] = assay: Anticonvulsant activity in ip dosed CF-1 albino mouse assessed as protection from maximal electric shock-induced seizures measured after 0.5 hrs; assay type: functional; details: read-out: MED; summary of the method: as §2
Rattus norvegicus [11] = assay: Anticonvulsant activity in Sprague-Dawley rat assessed as protection from maximum electric shock-induced seizures at 30 mg/kg, po measured after 2 hrs; assay type: functional; summary of the method: as §4
Mus musculus [12] = assay: Anticonvulsant activity in CF-1 albino mouse assessed as protection against subcutaneous pentylenetetrazol-induced seizures at 300 mg/kg, ip measured after 4 hrs; assay type: functional, organism-based; set-up: dose 300 mg/kg; summary of the method: as §3
Rattus norvegicus [13] = assay: Anticonvulsant activity in Sprague-Dawley rat assessed as protection from maximum electric shock-induced seizures at 30 mg/kg, po measured after 4 hrs; assay type: functional; summary of the method: as §4
Mus musculus [14] = assay: Anticonvulsant activity in CF-1 albino mouse assessed as protection against subcutaneous pentylenetetrazol-induced seizures at 300 mg/kg, ip measured after 0.5 hrs; assay type: functional, organism-based; set-up: dose 300 mg/kg; summary of the method: as §3
[15] = Neurotoxicity in po dosed Sprague-Dawley rat assessed as motor impairment measured at time of peak effect by rotarod test; assay type: toxicity, organism-based; details: in vivo
Summary of the method: (§5)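 Male Sprague–Dawley rats dosed orally (0.5% methylcellulose suspension). MES 150 mA, 60 Hz, 0.2 s; rotarod impairment is failure to keep balance for 1 min. Groups of eight, at the previously estimated time of peak effect, with doses varied until at least three points fell in the 10–90% range. ED50/TD50 with 95% confidence intervals from regression; PI = TD50/ED50.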

Mus musculus [16] = assay: Anticonvulsant activity in ip dosed maximal electric shock-induced CF-1 albino mouse assessed as time of peak effect; assay type: functional
Summary of the method: (§6)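 ED50 and TD50 determined in male CF-1 mice after ip dosing (0.5% methylcellulose suspension) at the previously estimated time of peak effect. MES 50 mA, 60 Hz, 0.2 s. Groups of eight, with doses varied until at least three points fell between 10–90% protection or motor impairment. Regression gives ED50/TD50 with 95% confidence intervals; PI = TD50/ED50.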

Mus musculus [17] = organism: Mus musculus; assay: Protective index, ratio of TD50 for CF-1 albino mouse to ED50 for CF-1 albino mouse assessed as protection from maximum electric shock-induced seizures; assay type: functional; summary of the method: as §6
Rattus norvegicus [18] = organism: Rattus norvegicus; assay: Protective index, ratio of TD50 for Sprague-Dawley rat to ED50 for Sprague-Dawley rat assessed as protection from maximum electric shock-induced seizures; assay type: functional; summary of the method: as §5
Rattus norvegicus [19] = assay: Anticonvulsant activity in po dosed maximum electric shock-induced Sprague-Dawley rat assessed as time of peak effect; assay type: functional; summary of the method: as §5
Mus musculus [20] = assay: Neurotoxicity in CF-1 albino mouse assessed as motor impairment, ip measured after 4 hrs by rotarod test; assay type: toxicity, organism-based; details: in vivo
Mus musculus [21] = assay: Anticonvulsant activity in CF-1 albino mouse assessed as protection from maximal electric shock-induced seizures at 300 mg/kg, ip measured after 4 hrs; assay type: functional, organism-based; set-up: dose 300 mg/kg; summary of the method: as §2
Mus musculus [22] = assay: Neurotoxicity in CF-1 albino mouse assessed as motor impairment at 300 mg/kg, ip measured after 0.5 hrs by rotarod test; assay type: toxicity, organism-based; set-up: dose 300 mg/kg, route intraperitoneal; details: in vivo; summary of the method: as §1
Mus musculus [23] = assay: Anticonvulsant activity in CF-1 albino mouse assessed as protection against 6 Hz psychomotor seizure at 100 mg/kg, ip measured after 2 hrs; assay type: functional; details: route intraperitoneal
Summary of the method: (§7)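 6-Hz psychomotor seizure in male CF-1 mice, compound suspended in 0.5% methylcellulose/water, given ip (100 or 75 mg/kg). Corneal stimulation with 0.2 ms monopolar rectangular pulses at 6 Hz for 3 s, 32 mA, constant-current device. Protected if normal exploratory behaviour resumes within 10 s. Tested 0.25–4 h after dosing; value is mice protected out of four.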

Mus musculus [24] = assay: Anticonvulsant activity in CF-1 albino mouse assessed as protection against 6 Hz psychomotor seizure at 100 mg/kg, ip measured after 1 hr; assay type: functional; details: route intraperitoneal; summary of the method: as §7
Mus musculus [25] = assay: Anticonvulsant activity in CF-1 albino mouse assessed as protection against 6 Hz psychomotor seizure at 100 mg/kg, ip measured after 0.5 hrs; assay type: functional; details: route intraperitoneal; summary of the method: as §7
Mus musculus [26] = assay: Anticonvulsant activity in CF-1 albino mouse assessed as protection against 6 Hz psychomotor seizure at 100 mg/kg, ip measured after 4 hrs; assay type: functional; details: route intraperitoneal; summary of the method: as §7
Mus musculus [27] = assay: Anticonvulsant activity in CF-1 albino mouse assessed as protection against 6 Hz psychomotor seizure at 100 mg/kg, ip measured after 0.25 hrs; assay type: functional; details: route intraperitoneal; summary of the method: as §7

SMILES	MTC (Mus musculus [1]) [mg/kg]	minimal effective dose (Mus musculus [2]) [mg/kg]	Activity (Mus musculus [3])	Activity (Mus musculus [4])	Activity (Rattus norvegicus [6]) [%]	Activity (Rattus norvegicus [7]) [%]	Activity (Rattus norvegicus [8])	Activity (Rattus norvegicus [9]) [%]	Activity (Rattus norvegicus [11]) [%]	Activity (Mus musculus [12])	Activity (Rattus norvegicus [13]) [%]	Activity (Mus musculus [21])	Activity (Mus musculus [22])	also measured
O=C1CC(c2ccccc2F)C(=O)N1CN1CCN(c2ccccc2)CC1 (racemic)	300	300	Non-toxic	inactive										
O=C1CC(c2ccccc2Br)C(=O)N1CN1CCOCC1 (racemic)	300	100	Non-toxic		0	0	Non-toxic	0	0	inactive	25			minimal effective dose (Mus musculus [5]): 300 mg/kg; minimal effective dose (Mus musculus [10]): 100 mg/kg
O=C1NC(=O)C(c2ccccc2)(c2ccccc2)N1 [PHENYTOIN]	100	30			25	100	Non-toxic	75	75	inactive	75			Activity (Mus musculus [14]): inactive; TD50 [15]: > 100 mg/kg; Time (Mus musculus [16]): 1 h; Ratio TD50/ED50 (Mus musculus [17]): 7.74; minimal effective dose (Mus musculus [10]): 30 mg/kg; Ratio TD50/ED50 (Rattus norvegicus [18]): 3.6; Time (Rattus norvegicus [19]): 2 h; MTC (Mus musculus [20]): 100 mg/kg
O=C1CC(c2ccccc2F)C(=O)N1CN1CCN(c2ccccc2Cl)CC1 (stereo unspecified)			Non-toxic	inactive								inactive	Non-toxic	
O=C1CC(c2ccccc2F)C(=O)N1CN1CCN(C2CCCCC2)CC1 (racemic)			Non-toxic	inactive						inactive		inactive	Non-toxic	Activity (Mus musculus [14]): inactive
O=C1CC(c2ccccc2F)C(=O)N1CN1CCN(c2cccc(Cl)c2)CC1 (racemic)			Non-toxic	inactive								inactive	Non-toxic	
O=C1CC(c2ccccc2F)C(=O)N1CN1CCN(c2ccc(Cl)cc2)CC1 (racemic)		100	Non-toxic	inactive	0	0	Non-toxic	0	25		50		Non-toxic	Activity (Mus musculus [23]): 0%; Activity (Mus musculus [24]): 25%; Activity (Mus musculus [25]): 50%; Activity (Mus musculus [26]): 0%; Activity (Mus musculus [27]): 25%
O=C1CC(c2ccccc2Br)C(=O)N1CN1CCN(c2ccccc2)CC1 (racemic)		100	Non-toxic	inactive									Non-toxic	Activity (Mus musculus [23]): 75%; Activity (Mus musculus [24]): 50%; Activity (Mus musculus [25]): 0%; Activity (Mus musculus [26]): 50%; Activity (Mus musculus [27]): 25%
